TRPML3 agonist: activates the human TRPML3 channel | activation, % at 3 µM | hit rate 0.29% among 220,000 | Q8TDD5 | HEK293 TRPML3-YFP, Fluo-8 calcium fluorescence; 100% = the carbachol control signal | AID 1448;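 active = activation above its plate's cutoff, the mean activation of the plate's test wells plus 3 SD, cut at about 12% in these data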;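 note: 0% = DMSO only wells and 100% = carbachol wells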
Target sequence (Q8TDD5 whole entry, looked up): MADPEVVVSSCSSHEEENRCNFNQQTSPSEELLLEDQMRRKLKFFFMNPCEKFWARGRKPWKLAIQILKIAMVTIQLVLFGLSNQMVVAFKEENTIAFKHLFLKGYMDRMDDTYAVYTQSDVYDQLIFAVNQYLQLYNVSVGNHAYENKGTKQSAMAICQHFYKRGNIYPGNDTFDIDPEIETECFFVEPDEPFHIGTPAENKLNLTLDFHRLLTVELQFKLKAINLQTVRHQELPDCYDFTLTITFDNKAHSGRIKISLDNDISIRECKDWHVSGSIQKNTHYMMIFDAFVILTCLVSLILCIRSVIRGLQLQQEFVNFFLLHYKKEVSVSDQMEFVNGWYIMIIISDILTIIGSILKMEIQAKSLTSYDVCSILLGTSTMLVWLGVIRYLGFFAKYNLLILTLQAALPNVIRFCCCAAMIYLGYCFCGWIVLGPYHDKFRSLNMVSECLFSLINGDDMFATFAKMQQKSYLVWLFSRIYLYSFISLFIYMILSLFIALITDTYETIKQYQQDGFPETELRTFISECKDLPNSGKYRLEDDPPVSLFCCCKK
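Test system – HEK293 line with stable expression of human TRPML3-YFP channel · Control set – carbachol 87 µM final as high control (100%), DMSO as low control (0%) · Signal – Fluo-8 calcium dye fluorescence, ex 470-495, em 515-575 nm · Incubation – 1-h 37 °C dye load, 5-s basal, 120-s post-compound reads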
IMP-1 inh: inhibitors of Pseudomonas aeruginosa IMP-1 metallo-beta-lactamase | purified IMP-1, nitrocefin hydrolysis, epi-absorbance fluorescence | inhibition, % at 5.6 µM | hit rate 0.45% among 290,000 | AID 1556;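 active = inhibition above the mean plus 3 SD of all compounds in the same screening run, cut at about 4.5% in these data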;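 note: 0% = IMP-1 with DMSO and 100% = DMSO wells lacking enzyme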
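Test system: recombinant IMP-1 enzyme, purified / Medium: HEPES buffer pH 7.1 with ZnSO4 and Brij 35 / Doses: single dose, 5.6 µM / Times: 25 °C, 15 min preincubation, 25 min reaction / Detection: Epi-absorbance via hydrolysed-nitrocefin quenching of white-plate fluorescence, 480/530 nm, EDTA stop / Evaluation: percent inhibition from optical density relative to buffer-blank wells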
zfTRPN1 agonist: activates the zebrafish TRPN1 channel. hit rate 0.18% among 220,000. HEK293 zebrafish TRPN1-YFP, Fluo-8 calcium fluorescence; 100% = response to 87 µM carbachol. activation, % at 3 µM. AID 1424;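 active = activation above its plate's cutoff, the mean activation of test wells on that plate plus 3 SD, cut at about 19% in these data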;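 note: 0% = DMSO alone and 100% = 87 µM carbachol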
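Control set: carbachol 87 µM as high control, DMSO as low control; system: HEK293 stable line with zebrafish TRPN1-YFP; read-out: % activation versus carbachol response; detection: intracellular calcium fluorescence with Fluo-8; doses: single test compound dose, 3 µM nominal, 0.3% DMSO; schedule: dye 1 h 37 °C plus 30 min RT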
CRFR2-BP antag: blocks CRF-induced signaling of the CRF-BP/CRF-R2 complex | HEK293 CRF-R2/CRF-BP, CRF-induced calcium fluorescence | inhibition, % at 11.8 µM | hit rate 0.59% among 350,000;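 active = inhibition of the ligand-induced calcium signal above about 50% at the single tested concentration, limit read from the data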
CRFR2-BP ag: CRF-BP/CRF-R2 complex agonism | HEK293 CRF-R2/CRF-BP, calcium dye fluorescence (FLIPR); percent of saturating CRF peptide response | activation, % at 13.2 µM | hit rate 0.46% among 350,000;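 active = activation of at least 50%, plus an integration ratio under a set limit after plate pattern correction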;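 note: plate controls were neutral control wells without compound for no effect and CRF at EC100 for full effect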
VIM-2 inh: inhibitors of Pseudomonas aeruginosa VIM-2 metallo-beta-lactamase | purified VIM-2, nitrocefin hydrolysis, epi-absorbance fluorescence | inhibition, % at 5.6 µM | hit rate 0.89% among 290,000 | AID 1527;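 active = inhibition above the mean of all tested compounds plus 3 SD, cutoff set per screening run, cut at about 7.5% in these data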;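 note: red hydrolysis product quenches plate fluorescence so inhibitors raise well fluorescence; 0% = enzyme with DMSO and 100% = DMSO without enzyme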
The depositor's hits bear a star; x = no result given. Most compounds without a hit are left out; they make up all but 2.1% or so of the library.

SMILES	TRPML3 agonist	IMP-1 inh	zfTRPN1 agonist	CRFR2-BP antag	CRFR2-BP ag	VIM-2 inh
O=C(CC(NC(=O)OCc1ccccc1)C(=O)O)OCc1ccccc1 (centres undefined)	0	-4	1	2	-1	-3
Cn1c2ccc(F)cc2c2nnc(SCCN3CCOCC3)nc21	x	-2	x	-9	-2	7.8*
CCN1CCN(Cc2ccc(NC(=O)c3ccc(C)c(NC(=O)c4cccc(-c5cn[nH]c(=O)c5)c4)c3)cc2C(F)(F)F)CC1	x	9.3*	x	8	-1	-2
O=C(NNC(=O)c1ccc(Oc2cc(Cl)cc(Cl)c2)o1)c1ccccc1	0	-5	-2	-2	1	-4
CCCOc1ccc(C(=O)NC(=S)NNC(=O)c2c(-c3ccccc3)noc2C)cc1	52*	-3	99*	-15	145*	-2
CCCCCCc1cc2cc(-c3nnc(-c4ccccc4O)o3)c(=O)oc2cc1O	2	-1	5	-234	232*	-2
COc1cc(NC(=S)NCc2ccco2)cc(OC)c1	-1	-1	0	96*	-4	-1
CCOC(=O)Cn1nc(C)n(-c2ccc(F)cc2)c1=O	1	0	0	9	-1	-2
CN1CCC2(CC1)Nc1nc(SCc3ccc(Cl)cc3)nn1C1=C2CN(C)CC1	1	0	2	86*	1	9.5*
COc1ccc(C(CC(=O)O)c2ccc3c(c2)OCO3)cc1 (centres undefined)	x	-2	x	94*	1	-4
C=CCN1C(c2cccc(C(F)(F)F)c2)=CS/C1=C(\C#N)c1nnc(N2CCOCC2)n1-c1ccccc1	x	x	x	-16	58*	x
COc1ccc(-c2nn(-c3ccccc3)cc2/C=C2/SC(=S)N(CCC(=O)O)C2=O)cc1	x	0	x	11	3	-1
CCN(CC)c1ccc2cc(C#N)c(=O)oc2c1	1	-2	1	-73	102*	-2
Cc1cc(C)cc(NC(=O)c2nnn(Cc3cc(C)ccc3C)c2N)c1	11	-1	16	-75	54*	-2
